High-throughput results (PubChem BioAssay)
Lung fibro prol = blocks proliferation of human lung fibroblasts. 85,000 compounds, 1.1% hits. AID 719. LL 47 human lung fibroblast viability, ATP luminescence; hits give low values. viability, % at 10 µM;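 active means viability at or below 50% in the single dose screen; inactive means viability above 50%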;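 further: compound exposure lasted 72 h before the ATP readout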
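material = human LL 47 lung fibroblast cells | dosing = compounds added from tenfold dosing solution, 0.1% DMSO final | timing = overnight cell rest, 72 h compound treatment at 37 °C | measured by = CellTiter-Glo luminescence measuring cellular ATP | evaluation = % viability versus median cells-only luminescence | control set = cell-only wells, no compound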
HUVEC inhibit = human endothelial cell proliferation inhibition; HUVEC proliferation, CellTiter-Glo luminescence, 72 h; hits give low values; viability, % at 10 µM (by protocol); 86,000 compounds, 1.1% hits;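 active means viability at or below 30%; inactive means viability above 30%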
bCat KO growth = beta-catenin-lacking colon tumor cell growth suppression | HCT116 beta-catenin knockout viability, CellTiter-Glo, 60 h; hits give low values | viability, % at 10 µM | 140,000 compounds, 1.5% hits | AID 818;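 active means viability at or under a set limit, the compound median less 4 SD, cut at about 6% in these data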
PTEN del growth = PTEN-deleted cell growth suppression | HCT116 PTEN-null viability, CellTiter-Glo, 60 h; hits give low values | viability, % at 10 µM | 140,000 compounds, 1.2% hits;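 active means viability at or below a set limit, 4 SD under the median of all tested compounds, cut at about 3.7% in these data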;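 further: PTEN knockout HCT116 line with beta catenin targeted HCT116 as companion control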
H69AR inhibit = growth inhibitors of human H69AR lung tumor cells; AID 598; H69AR lung tumor viability, ATP luminescence, 72 h; hits give low values; viability, % at 10 µM; 85,000 compounds, 6% hits;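 active means viability at or below 40%; inactive means viability above 40%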;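 further: multidrug resistant small cell line overexpressing MRP-1 efflux transporter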
Each line names hits and unclear results; the compound was inactive in the other large screens. This excerpt belongs to a sample that is enriched for hits.

CC(CN1CCCCC1)OC(=O)C(C)(c1ccccc1)c1ccccc1 (stereo not drawn)	none
CCc1cc2c(Sc3nc4ccccc4s3)ncnc2s1	bCat KO growth 4.4, PTEN del growth 3.7 (no result: Lung fibro prol, HUVEC inhibit, H69AR inhibit)
COc1ccc(-c2nnc(SCC(=O)Nc3cc(S(=O)(=O)N4CCCCC4)ccc3Cl)n2N)cc1	none (no result: Lung fibro prol, HUVEC inhibit, H69AR inhibit)
COc1cccc(CNC(=O)C(=O)NCC(c2ccco2)N2CCOCC2)c1 (stereo not drawn)	none (no result: Lung fibro prol, HUVEC inhibit, H69AR inhibit)
CCOc1ccc2nc(N3C(=O)/C(=C/c4ccc(Cl)cc4)NC3=S)sc2c1	none (no result: Lung fibro prol, HUVEC inhibit, H69AR inhibit)
CCOc1ccccc1-c1nc(-c2ccc(NC(=O)Cc3ccc(OC)cc3)cc2)no1	HUVEC inhibit 20, H69AR inhibit 11
Cc1c(C(=O)N(C)Cc2ccccc2)oc2ccc(S(=O)(=O)N3CCCC3)cc12	H69AR inhibit 39
COc1ccc(/C=C/c2nnc(NC(=O)COc3ccc(C)cc3)s2)cc1	none (no result: Lung fibro prol, HUVEC inhibit, H69AR inhibit)
CCN(CC)C(=S)Nc1ccc(Cl)c(Cl)c1	none (no result: Lung fibro prol, HUVEC inhibit, H69AR inhibit)
CC1(C)Cc2ccccc2C(N)=C1C#N	none
O=C1CCCN1c1ccc(S(=O)(=O)Oc2cccc(Cl)c2)cc1[N+](=O)[O-]	none (no result: Lung fibro prol, HUVEC inhibit, H69AR inhibit)
COc1ccccc1N/C(N)=N/c1nc(CSc2ccc(C)cc2)cc(=O)[nH]1	H69AR inhibit 22.9 (no result: Lung fibro prol)
N#Cc1c(-c2ccc(Cl)cc2)ccn2nc(C3CCCCC3)nc12	H69AR inhibit 31
Cc1nn(-c2ccccc2)c(N2CCCC2)c1/C=N/NC(=S)Nc1ccccc1F	none (no result: Lung fibro prol, HUVEC inhibit, H69AR inhibit)
Cn1c(C(=O)OC(C(=O)NC2CCCCC2)c2ccncc2)cc2sccc21 (stereo not drawn)	H69AR inhibit 23
COC(=O)c1[nH]c2c(c1C)C(=O)CC(c1ccccc1)C2 (stereo not drawn)	H69AR inhibit 19.1
Cc1cccc(C(=O)N/N=C/c2cc(Br)c(Br)o2)c1	none (no result: Lung fibro prol, HUVEC inhibit, H69AR inhibit)
CN1/C(=C/C(=O)c2nc(S(C)(=O)=O)ncc2Cl)C(C)(C)c2ccccc21	Lung fibro prol 19, bCat KO growth 2.0, PTEN del growth 2.6, H69AR inhibit 0.6
NS(=O)(=O)c1ccc(NC(=S)Nc2nn(Cc3ccc(Cl)cc3Cl)cc2Cl)cc1	none (no result: Lung fibro prol, HUVEC inhibit, H69AR inhibit)
O=C1NC2(CCCCC2)C(=O)N1Cc1ccc([N+](=O)[O-])cc1	none (no result: Lung fibro prol, HUVEC inhibit, H69AR inhibit)
Cc1cc2nc(C3CCN(Cc4nnnn4Cc4cccs4)CC3)[nH]c2cc1C	H69AR inhibit 15
COc1ccc(C(=O)N2CCN(S(=O)(=O)c3ccccc3)CC2)c(OC)c1	none
Cc1ccc(C)c(N2C(=O)c3cc(N4CCOCC4)c([N+](=O)[O-])cc3C2=O)c1	none (no result: Lung fibro prol, HUVEC inhibit, H69AR inhibit)
O=C1CCCC2=C1C(c1ccco1)Nc1ccc(C(=O)c3ccccc3)cc1N2 (stereo not drawn)	H69AR inhibit 13
COc1ccc(C(=O)N2CCCC(c3nc(-c4cc(OC)c(OC)c(OC)c4)no3)C2)cc1 (stereo not drawn)	H69AR inhibit 35
CC(O)/C=C/c1ccc2ccccc2n1 (stereo not drawn)	H69AR inhibit 23
CC1(C)CC(=O)C2=C(C1)OC(N)=C(C#N)C2c1cc2c(cc1[N+](=O)[O-])OCO2 (stereo not drawn)	none (no result: Lung fibro prol, HUVEC inhibit, H69AR inhibit)
CCCOc1c(Br)cc(/C=N/O)cc1OC	H69AR inhibit 30
CC(=O)c1cnc2c(-c3ccc(Cl)cc3)c(C)nn2c1C	HUVEC inhibit 28
CCN(CC)S(=O)(=O)c1ccc2oc(C(=O)NCc3ccc(F)cc3)c(C)c2c1	H69AR inhibit 33.2
Cc1cc(N2CCCCC2)nc(NCc2ccccc2)n1	bCat KO growth 6.0, H69AR inhibit 16
COC(=O)C(O)(CC(=O)Nc1ccc(Cl)cc1Cl)C(F)(F)F (stereo not drawn)	none
Cc1cccc(Nc2nnc(SCC(=O)NC(=O)Nc3ccc4c(c3)OCCO4)s2)c1	bCat KO growth 0.6, PTEN del growth 0.8 (no result: Lung fibro prol, HUVEC inhibit, H69AR inhibit)
Cn1c(C(=O)OC(C(=O)NC2CCCC2)c2ccncc2)cc2sccc21 (stereo not drawn)	none
O=C(OCc1ccccc1)c1cn(-c2ccccc2)nc1-c1ccncc1	none
CCCCOn1c(C)c(C(=O)OCC)c2c3nonc3ccc21	none (no result: bCat KO growth, PTEN del growth)
O=C(NCCCN1CCOCC1)c1c(O)c2cc(Br)cc(Br)c2[nH]c1=O	H69AR inhibit 18 (no result: bCat KO growth, PTEN del growth)
CCOC(=O)Cc1cc(-c2ccc(F)cc2)nc2ccc3ccccc3c12	none (no result: Lung fibro prol, HUVEC inhibit, H69AR inhibit)
Cn1c(NCc2ccccc2)nc2c1c(=O)n(Cc1ccc(Br)cc1)c(=O)n2C	none (no result: PTEN del growth)
COc1cc(C2Nc3ccc4ncccc4c3C3=C2C(=O)CCC3)ccc1O (stereo not drawn)	H69AR inhibit 28
O=C(c1cnn2c(C(F)(F)F)cc(-c3ccccc3)nc12)N1CCCc2ccccc21	H69AR inhibit 36
OC1C2(Cc3ccccc3)CN3CCN(C2)CC1(Cc1ccccc1)C3 (stereo not drawn)	none
O=C(OCC(=O)N1CCN(c2ccccc2)CC1)c1ccco1	H69AR inhibit 29
NC(=O)NC(=O)CSc1cccc(C(F)(F)F)c1	none (no result: Lung fibro prol, HUVEC inhibit, H69AR inhibit)
N#Cc1c(NC(=O)CSc2nnc(-c3ccncc3)n2CC2CCCO2)sc2c1CCCC2 (stereo not drawn)	none (no result: H69AR inhibit)
